Experimental data reported in ChEMBL document CHEMBL1125137, “Synthesis and structure-activity relationships of N,N'-di-o-tolylguanidine analogues, high-affinity ligands for the haloperidol-sensitive sigma receptor” (J Med Chem, 1990).

Columns and labels:
[1] = molecular target: Glutamate [NMDA] receptor; experiment: (§1) In vitro inhibitory activity against [3H](+)-MK-801 binding to PCP receptor in guinea pig brain membrane homogenates; format: cell membranes, Cavia porcellus
Outline: (§2)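 [3H](+)-MK-801 (97 Ci/mmol) at 1 nM final with guinea pig brain membranes at 150 μg protein/mL. Assay and filtration buffer was 5 mM Tris-HCl pH 7.4. Incubation 4 h at 25 °C. Nonspecific binding measured with 10 μM TCP or MK-801. Bound ligand collected by glass-fiber filtration and counted by scintillation. IC50 taken from displacement curves.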

[2] = molecular target: Glutamate [NMDA] receptor; experiment: In vitro inhibitory activity against [3H]-TCP binding to PCP receptor in guinea pig brain membrane homogenates; format: cell membranes, Cavia porcellus
Outline: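 Displacement of 1.8 nM [3H]TCP (100 Ci/mmol) from guinea pig brain membranes (800 μg protein/mL, 50 mM Tris-HCl pH 7.4). Incubation 45 min at room temperature. Nonspecific binding defined by 10 μM PCP. Vacuum filtration on glass-fiber filters, two washes, scintillation counting. IC50 interpolated from semilog displacement curves.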

[3] = molecular target: Glutamate [NMDA] receptor; experiment: as §1; format: cell membranes, Cavia porcellus; outline: as §2; remark: listed apart in the source
[4] = molecular target: sigma receptor (guinea pig); experiment: In vitro inhibitory activity against [3H]- (+)-3-PPP binding to sigma receptor in guinea pig brain membrane homogenates

| IC50 [1] | IC50 [2] | SMILES | other results |
| --- | --- | --- | --- |
| > 10 µM |  | NC(=Nc1ccccc1-c1ccccc1)Nc1ccccc1-c1ccccc1 |  |
| > 10 µM |  | NC(=Nc1ccccc1-c1ccccc1)Nc1cccc2ccccc12 |  |
|  | > 10 µM | Cc1cc(Br)ccc1N=C(N)Nc1ccc(Br)cc1C |  |
|  | 2.5 µM | Cc1ccccc1/N=C(/N)Nc1cccc(O)c1 |  |
| > 10 µM |  | CC1(C)C2CCC1(C)C(/N=C(\N)Nc1ccccc1I)C2 (stereo not drawn) |  |
|  | 4.35 µM | Cc1ccccc1/N=C(/N)Nc1ccc(N)cc1C |  |
| > 10 µM |  | Cc1ccccc1/N=C(\N)NC1C2CC3CC(C2)CC1C3 (stereo not drawn) |  |
| 10 µM | > 10 µM | Cc1ccccc1N=C(N)NC1CCCCC1 |  |
| 0.82 µM | 0.358 µM | CCc1ccccc1N=C(N)Nc1ccccc1CC |  |
| 0.275 µM |  | CC(C)c1ccccc1N=C(N)Nc1ccccc1C(C)C |  |
|  | 2.05 µM | Cc1ccccc1N=C(N)Nc1ccccc1I |  |
|  | 37 µM | Cc1cc([N+](=O)[O-])ccc1NC(N)=Nc1cccc(O)c1 |  |
| > 10 µM |  | Cc1cc(N)ccc1N=C(N)Nc1cccc(O)c1 |  |
| 13.3 µM | 31 µM | Cc1ccc(N=C(N)Nc2ccc(C)cc2)cc1 |  |
|  | 2.1 µM | Cc1ccccc1NC(N)=Nc1ccccc1[N+](=O)[O-] |  |
| > 10 µM |  | Cc1ccccc1/N=C(/N)Nc1ccccc1/C=C/c1ccccc1 |  |
| 10.3 µM |  | CCc1ccc(NC(=N)Nc2ccc(CC)cc2)cc1 |  |
|  | 1.9 µM | Cc1ccccc1/N=C(/N)Nc1c(C)cccc1C |  |
| 5 µM |  | Cc1ccccc1NC(N)=NC1CC2CCC1(C)C2(C)C (stereo not drawn) |  |
| 2 µM |  | Cc1ccccc1/N=C(\N)NC12CC3CC(C)(CC(C)(C3)C1)C2 |  |

| IC50 [1] | IC50 [2] | SMILES | other results |
| --- | --- | --- | --- |
| 4 µM |  | CC12CC3CC(C)(C1)CC(/N=C(\N)Nc1ccccc1I)(C3)C2 |  |
| 38.3 µM |  | CC(C)(C)c1ccccc1N=C(N)Nc1ccccc1C(C)(C)C |  |
| 0.33 µM | 0.37 µM | Cc1cccc(NC(=N)Nc2cccc(C)c2)c1 |  |
| > 9.6 µM |  | CC(C)(C)/N=C(\N)Nc1ccccc1I |  |
|  | 32 µM | Cc1ccccc1/N=C(\N)NC12CC3CC(CC(C3)C1)C2 |  |
| > 10 µM |  | Cc1ccccc1NC(N)=NC1CC2CCC1C2 (stereo not drawn) | IC50 [3]: > 10 µM |
| 2.11 µM |  | CCCc1cccc(NC(=N)Nc2cccc(CCC)c2)c1 |  |
| > 10 µM |  | NC1=Nc2ccccc2-c2ccccc2N1 |  |
|  | 32 µM | Cc1cccc(C)c1N=C(N)Nc1c(C)cccc1C |  |
| 10.7 µM | 7.8 µM | Cc1ccccc1NC(=N)Nc1ccccc1C [DITOLYLGUANIDINE] |  |
| > 10 µM |  | CC12CC3CC(C)(C1)CC(/N=C(\N)Nc1ccccc1/C=C/c1ccccc1)(C3)C2 |  |
|  | 4.3 µM | Cc1cc([N+](=O)[O-])ccc1NC(=N)Nc1ccc([N+](=O)[O-])cc1C |  |
| 0.498 µM |  | CC(C)c1cccc(NC(=N)Nc2cccc(C(C)C)c2)c1 |  |
| 0.24 µM | 0.21 µM | NC(=Nc1ccccc1I)Nc1ccccc1I |  |
| 0.168 µM | 0.082 µM | CCc1cccc(NC(=N)Nc2cccc(CC)c2)c1 |  |
|  | 5.7 µM | Cc1ccccc1/N=C(/N)Nc1ccc([N+](=O)[O-])cc1C |  |
|  | > 100 µM | Cc1cc(N)ccc1NC(=N)Nc1ccc(N)cc1C |  |
|  | 12 µM | Cc1ccccc1N=C(N)Nc1ccccc1N |  |
|  | 34 µM | NC(=Nc1ccc(Br)cc1)Nc1ccc(Br)cc1 |  |

More lines, now with the values behind:

| SMILES | IC50 [1] | IC50 [2] | other results |
| --- | --- | --- | --- |
| Cc1ccccc1N/C(N)=N/C1CC[C@@]2(C)C(=CCC3C2CC[C@@]2(C)C3CC[C@@H]2C(C)CCCC(C)C)C1 (stereo partly drawn) | > 10 µM |  |  |
| N=C(Nc1ccccc1/C=C/c1ccccc1)NC12CC3CC(CC(C3)C1)C2 | 3.5 µM |  |  |
| N=C(Nc1ccccc1C(F)(F)F)Nc1ccccc1C(F)(F)F |  | 4.15 µM |  |
| N=C(Nc1ccccc1I)NC1CC2CCC1C2 (stereo not drawn) | > 10 µM |  | IC50 [3]: > 10 µM |
| N=C(NC12CC3CC(CC(C3)C1)C2)NC12CC3CC(CC(C3)C1)C2 |  | > 10 µM |  |
| NC1=NCCN1c1ccccc1 |  | > 10 µM |  |
| N/C(=N\c1ccccc1[N+](=O)[O-])NC12CC3CC(CC(C3)C1)C2 | > 10 µM |  |  |
| N=C(N)N(c1ccccc1)c1ccccc1 |  |  | IC50 [4]: > 100 µM |
| N=C(Nc1ccccc1I)NC1C2CC3CC(C2)CC1C3 (stereo not drawn) | > 10 µM |  |  |
| N=C(NCc1ccccc1)NCc1ccccc1 |  | 6.8 µM |  |
| N=C(Nc1ccccc1CCc1ccccc1)NC12CC3CC(CC(C3)C1)C2 | > 10 µM |  |  |
| N=C(NC1CCCCC1)NC12CC3CC(CC(C3)C1)C2 |  | > 10 µM |  |
| N=C(Nc1ccccc1/C=C/c1ccccc1)NC1C2CC3CC(C2)CC1C3 (stereo not drawn) | > 10 µM |  |  |
| N=C(Nc1ccccc1I)Nc1ccccc1/C=C/c1ccccc1 | > 10 µM |  |  |
| ONC(=NC1CCCCC1)NC1CCCCC1 |  | > 10 µM |  |
| N=C(Nc1ccccc1)Nc1ccccc1 |  | 3.45 µM |  |
| N=C(Nc1ccccc1/C=C/c1c(F)c(F)c(F)c(F)c1F)NC12CC3CC(CC(C3)C1)C2 | > 10 µM |  |  |

| SMILES | IC50 [1] | IC50 [2] | other results |
| --- | --- | --- | --- |
| NC(=Nc1ccccc1-c1ccccc1)NC12CC3CC(CC(C3)C1)C2 | > 10 µM |  |  |
| CCCCCCCCN=C(NC1CCCCC1)NC1CCCCC1 | > 10 µM |  |  |
| NC(=NC1CCCCC1)NC1CCCCC1 |  | > 10 µM |  |
| N=C(NC1CC2CCC1C2)NC1CC2CCC1C2 (stereo not drawn) [listing 1 of 2 here] | > 10 µM |  |  |
| CNC(=N)NC |  | > 10 µM |  |
| NC1=Nc2cccc3cccc(c23)N1 |  |  | IC50 [3]: > 10 µM |
| NC(=Nc1ccccc1I)NC12CC3CC(CC(C3)C1)C2 | > 10 µM |  |  |
| N=C(NC1C2CC3CC(C2)CC1C3)NC1C2CC3CC(C2)CC1C3 (stereo not drawn) |  | > 10 µM |  |
| CC(=O)[C@H]1CCC2C3CC=C4CC(/N=C(\N)Nc5ccccc5C)CC[C@]4(C)C3CC[C@@]21C (stereo partly drawn) | > 10 µM |  |  |
| CN=C(NC1CCCCC1)NC1CCCCC1 |  | > 10 µM | IC50 [3]: > 10 µM |
| N=C(NC1C[C@H]1c1ccccc1)NC12CC3CC(CC(C3)C1)C2 (stereo partly drawn) | > 10 µM |  |  |
| N=C1N(c2ccccc2)CCN1c1ccccc1 | > 10 µM |  |  |
| N=C(Nc1cccc2ccccc12)Nc1cccc2ccccc12 | 0.134 µM |  |  |
| NC1=Nc2ccccc2CN1c1ccccc1 |  | > 10 µM |  |
| N=C(NC1CC2CCC1C2)NC1CC2CCC1C2 (stereo not drawn) [listing 2 of 2 here] | 5 µM |  |  |
| CCCCNC(=N)NCCCC |  | 49 µM |  |
| CC(C)c1ccc(NC(=N)Nc2ccc(C(C)C)cc2)cc1 | 26.8 µM |  |  |
